Screens deposited in PubChem by Broad Institute.
Shown are actives, neighbours in structure and some others; about 2.9% of the full set was active somewhere.
E-selectin induc = E-selectin induction on HUVECs | P16581 | HUVEC E-selectin immunofluorescence imaging; normalized: neutral wells 0, TNF-alpha wells 100 | activation, % at 7.58 µM | actives 0.37% (n = 260,000);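 active = mean E-selectin-positive cell signal at least 10% of the positive control, reached in at least 60% of replicates, without over 20% cell loss; inconclusive = no rule given, readout overlaps actives, possibly toxicity-flagged; inactive = the rest, including those meeting only one limit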
Target sequence (P16581 whole entry, looked up): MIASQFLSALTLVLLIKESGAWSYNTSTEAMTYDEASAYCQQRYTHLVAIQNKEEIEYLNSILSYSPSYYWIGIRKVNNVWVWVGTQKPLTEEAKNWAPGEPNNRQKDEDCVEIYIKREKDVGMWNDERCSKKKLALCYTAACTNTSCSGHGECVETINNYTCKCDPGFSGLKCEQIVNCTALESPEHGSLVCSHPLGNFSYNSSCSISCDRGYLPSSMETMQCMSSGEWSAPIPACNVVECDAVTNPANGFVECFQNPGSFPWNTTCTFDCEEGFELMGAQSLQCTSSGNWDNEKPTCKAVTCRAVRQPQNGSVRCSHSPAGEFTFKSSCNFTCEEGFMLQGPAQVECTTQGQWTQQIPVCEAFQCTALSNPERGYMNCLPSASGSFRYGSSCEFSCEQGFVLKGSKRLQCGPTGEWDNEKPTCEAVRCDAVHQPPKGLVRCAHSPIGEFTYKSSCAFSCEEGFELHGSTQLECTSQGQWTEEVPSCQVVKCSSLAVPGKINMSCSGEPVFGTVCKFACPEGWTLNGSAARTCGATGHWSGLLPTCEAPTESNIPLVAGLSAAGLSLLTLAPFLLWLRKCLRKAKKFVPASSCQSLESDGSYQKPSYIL
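Assay system: HUVEC primary endothelial cells. Input: 3,000 HUVEC seeded per well. Doses: one compound dose added by pin transfer. Read-out basis: % PE-positive cells. Benchmarks: TNF-alpha high, DMSO low. Detection: immunofluorescence imaging. Buffer or medium: EGM-2, gelatin.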
DENV2 CPE = protects cells from dengue virus 2 cytopathic effect; DENV2-infected cells, cytopathic effect rescue, plate reader; CPE inhibition, % at 9.99 µM; actives 1.7% (n = 350,000); in the data active = CPE inhibition above about 20%, passing the limit was not always enough; inconclusive = no clear call, values can overlap the other calls; tested in BHK-21 cells
SIRT5 inh = blocks human SIRT5 desuccinylation of peptide. actives 1.1% (n = 330,000). inhibition, % at 15 µM. Purified SirT5, succinyl-peptide AMC, trypsin-coupled fluorescence. Q9NXA8; in the data active = inhibition above about 15%; inconclusive = no clear call, values can overlap the other calls
Numbers stand for hits; 0 = inactive; ? = inconclusive; - = no result given; ! = not confirmed by another sample.

SMILES	E-selectin induc	DENV2 CPE	SIRT5 inh
CCOC(=O)N1CCN(C(=O)c2ccc(CS(=O)(=O)c3c(Cl)cccc3Cl)o2)CC1	-	0	-
COc1ccc(NC(=O)N[C@H]2CC[C@@H](CCn3cc(-c4ccc(OC)cc4)nn3)O[C@H]2CO)cc1	0	0	0
CCCc1cc(=O)oc2cc(OCc3cccc(OC)c3)c(Cl)cc12	-	0	0
Cn1nc(CSc2ccccc2)c(C=O)c1Cl	0	0	15
Cc1cccc(OCCn2c(=O)n(C)c3ccccc32)c1	0	68.9	0
COc1cccc(S(=O)(=O)N(C)C[C@@H]2Oc3ncc(-c4cccc(F)c4)cc3C(=O)N([C@H](C)CO)C[C@@H]2C)c1	0	0	0
CSc1ccc2c(c1)C(N1CCN(C)CC1)Cc1ccccc1S2 (configuration not stated)	0	0	0
CC(=O)Nc1cccc(NC(=O)CSc2nnc(NC(=O)c3ccco3)s2)c1	0	?	0
NC1=NN=C(c2ccc3c(c2)OCCO3)CS1	0	0	15.1
COc1ccc(-c2oc3ccccc3c2C#CC(C)(C)O)cc1	0	0	0
Cc1noc(C)c1NC(=O)Nc1ccc2c(c1)CC(=O)N([C@@H](C)CO)C[C@H](C)[C@H](CN(C)C)O2	0	21	0
O=C1CC(c2cccnc2)c2cc3c(cc2N1)OCO3 (configuration not stated)	0	0	0
O=C(Nc1ccccc1F)N[C@@H]1CC[C@H](CCNC(=O)C2CCCC2)O[C@@H]1CO	0	0	0
O=C(O)c1cscc1-c1cccc2ccccc12	0	0	-
COc1ccc(Oc2cc(NN3CCCCC3)c([N+](=O)[O-])cc2[N+](=O)[O-])cc1OC	0	38	0
C[C@H]1CN([C@@H](C)CO)C(=O)c2cccc(NC(=O)Nc3ccccc3)c2O[C@H]1CN(C)S(=O)(=O)c1cn(C)cn1	0	0	0
C[C@H](CO)N1C[C@H](C)[C@@H](CN(C)S(=O)(=O)c2ccc(F)cc2)OCCCC[C@H](C)Oc2ccc(NS(C)(=O)=O)cc2C1=O	0	26.7	0
COc1cccc(C(=O)Oc2ccc(N3C(=O)CCC3=O)c(C)c2)c1	0	0	15.6
Cc1ccc(NC(=O)CN(C)C(C)C(=O)Nc2ccc(S(=O)(=O)N3CCCC3)cc2)cc1 (configuration not stated)	0	0	0
O=C(O)Cn1nc(-c2ccccc2)cc1-c1ccccc1	-	80.1	0
O=C(C1CCOCC1)N1C[C@@H]2[C@H](c3ccccc31)[C@H](CO)N2Cc1ccccc1F	0	0	15
COc1ccc(NC(=O)N(C)C[C@@H]2Oc3ccc(NS(=O)(=O)c4ccccc4)cc3CC(=O)N([C@H](C)CO)C[C@H]2C)cc1	0	0	0
O=C(O)CCCN1C(=O)/C(=C\c2ccco2)SC1=S	-	0	0
CC(C)NC(=O)N1CCCCN2[C@@H](CO)[C@@H](c3ccc(C#Cc4ccccc4F)cc3)[C@@H]2C1	0	0	0
CO[C@H]1CN(C)C(=O)c2ccc(NC(=O)c3cc(C)on3)cc2OC[C@H](C)N(C(=O)C2CC2)C[C@H]1C	0	0	0
SMILES	E-selectin induc	DENV2 CPE	SIRT5 inh
COCCCN=C1NN=C(c2cc(C)n(Cc3ccccc3Cl)c2C)CS1	0	0	0
Cc1nc2sc(-c3ccccc3)cc2c(=O)[nH]1	-	0	0
CCN(CCCNS(=O)(=O)c1cc(-c2cc(C)no2)ccc1C)Cc1ccccc1	0	0	0
Nc1[nH]c(C(=O)c2ccccc2)c(-c2ccc(Cl)cc2Cl)c1C(=O)c1ccc(Br)cc1	-	0	0
O=C(CCC(=O)OCc1ccc(C(=O)Oc2ccc(Cl)cc2)cc1)Nc1ccccc1	0	-	-
CC(C)CCN(CC(=O)NCc1ccc(F)cc1)S(=O)(=O)c1ccccc1F	0	0	0
C[C@H]1CN([C@@H](C)CO)C(=O)Cc2cc(NS(=O)(=O)c3ccc(Cl)cc3)ccc2O[C@H]1CN(C)S(=O)(=O)c1ccc(F)cc1	0	0	0
Cc1ccccc1Nc1nc(N)nc(-c2oc3ccccc3c2C)n1	-	69	0
COCCn1nnnc1C(c1cc2cc(OC)ccc2[nH]c1=O)N1CCC(Cc2ccccc2)CC1 (configuration not stated)	-	0	17
CCCCN1C(=O)C(CC(=O)NCc2cccc3ccccc23)CC(C(=O)N(CC)CC)=C1C (configuration not stated)	0	0	0
Cc1cc(C)n(-c2nnc(C)n2/N=C/c2ccc(O)cc2)n1	0	-	17.8
C[C@H]1CN([C@@H](C)CO)C(=O)c2ccccc2-c2ccccc2CO[C@@H]1CN(C)Cc1ccc(Cl)c(Cl)c1	0	0	19
Cc1ccc(S(=O)(=O)N2CCN(CN3C(=O)CC4(CCCC4)C3=O)CC2)cc1	-	0	0
C[C@H]1CN([C@@H](C)CO)C(=O)Cc2cc(NC(=O)c3ccncc3)ccc2O[C@@H]1CN(C)Cc1ccc(C(F)(F)F)cc1	0	0	0
CCOc1ccc(CCN2C(=S)N([C@@H](Cc3ccc(O)cc3)CN3CCC[C@@H]3CN3C(=S)NC[C@@H]3CC(C)C)C[C@@H]2Cc2ccccc2)cc1	0	0	-
C[C@@H]1CN([C@@H](C)CO)C(=O)c2cc(NC(=O)NC3CCCCC3)ccc2O[C@@H](C)CCCCO[C@@H]1CN(C)C(=O)Nc1ccc2c(c1)OCO2	0	0	-
CCCC(=O)Nc1ccc2c(c1)C(=O)N(C)[C@H]1CC[C@H](CC(=O)NCCCN(C)C)O[C@@H]1CO2	0	61	0
Cc1ccc(-c2c[n+](Cc3ccc(Cl)cc3)c3n2CCC3)cc1	-	0	40
CC(O)CNC1c2ccccc2CC1O (configuration not stated)	0	63	-
C[C@H](CO)N1C[C@H](C)[C@@H](CN(C)S(=O)(=O)c2cccs2)Oc2ccc(NC(=O)CCCCCC(=O)Nc3ccccc3N)cc2C1=O	-	25	0
Cn1c2ccccc2c(=O)c2ccc(Cl)cc21	0	0	0
COc1ccc(S(=O)(=O)Nc2ccc3c(c2)C(=O)N([C@H](C)CO)C[C@H](C)[C@@H](CN(C)Cc2ccccc2)O3)cc1	0	0	0
O=C(C[C@H]1CC[C@@H]2[C@H](COC[C@H](O)CN2C(=O)Nc2ccccc2)O1)NCc1ccccc1F	0	0	0
CCc1ccccc1NC(=S)NC1CC2CCC(C1)N2Cc1ccco1 (configuration not stated)	-	0	0
COc1cccc(NC(=O)c2ccc(OC(F)(F)F)cc2)c1	41.9	0	-
SMILES	E-selectin induc	DENV2 CPE	SIRT5 inh
COc1ccccc1NC(=O)COC(=O)c1ccc(S(=O)(=O)N2CCCCCC2)cc1	0	?	-
COCC(=O)Nc1ccc2c(c1)C(=O)N(C)C[C@H](OC)[C@H](C)CN(C(=O)c1ccccn1)[C@H](C)CO2	0	31	0
C[C@@H]1CN([C@@H](C)CO)C(=O)Cc2cc(NC(=O)c3ccncc3)ccc2O[C@@H]1CN(C)S(=O)(=O)c1cccs1	-	0	0
CCOc1ccc(NC(=O)c2ccc(NCC(=O)N3CCCCCC3)cc2)cc1	-	0	0
Nc1[nH]c(C(=O)c2ccccc2)c(-c2ccc(Cl)cc2)c1C(=O)c1c[nH]c2ccccc12	0	27.7	0
O=S1(=O)CC(N2CCCC2)CN1Cc1cn(Cc2ccccc2)nn1 (configuration not stated)	0	0	27.8
COc1ccc(C(=O)NC(=S)Nc2ccc(CN3CCOCC3)cc2)cc1	0	0	0
CCOc1ccccc1NC(=O)N1CCC(NC(=O)c2cccc(C)c2)CC1	0	-	-
OC(Cc1cccnc1)(c1ccccc1)c1ccccc1	0	?	0
Cc1ccc(NC2CCCN(C(=O)c3ccoc3C)C2)cc1C (configuration not stated)	0	28	0
